According to ChEMBL document CHEMBL4261600 (Eur J Med Chem, 2018):
Activity calls are given as the source filed them.

Columns and labels:
[1] = target: Cyclin-dependent kinase 7 (Homo sapiens) (UniProt P50613); assay: Inhibition of CDK7 in human MV4-11 cells assessed as decrease in RNA polymerase 2 phosphorylation at Ser 5 residues up to 3 uM after 2 hrs by immunoblotting analysis; format: cell-based
[2] = Tmax in mouse at 3 mg/kg, iv by LC-MS/MS analysis; format: ADME, organism-based; conditions: in vivo
[3] = target: Tyrosine-protein kinase receptor UFO (Homo sapiens) (UniProt P30530); assay: Binding affinity to wild-type human partial length AXL (R497 to Y821 residues) expressed in bacterial expression system assessed as remaining unbound target protein level at 1000 nM by Kinomescan method relative to control
In short: (§1)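 KINOMEscan competition binding profile across a panel of 468 kinases and mutants, with the inhibitor tested at a single concentration of 1 μM. Binding is reported as percent of control, meaning signal relative to a DMSO control.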

[4] = target: Casein kinase I isoform delta (Homo sapiens) (UniProt P48730); assay: Binding affinity to wild-type human full length CSNK1D (M1 to K409 residues) expressed in bacterial expression system assessed as remaining unbound target protein level at 1000 nM by Kinomescan method relative to control
Sequence of Casein kinase I isoform delta (Homo sapiens) (P48730 whole entry, looked up, the tested form may be a part, canonical isoform): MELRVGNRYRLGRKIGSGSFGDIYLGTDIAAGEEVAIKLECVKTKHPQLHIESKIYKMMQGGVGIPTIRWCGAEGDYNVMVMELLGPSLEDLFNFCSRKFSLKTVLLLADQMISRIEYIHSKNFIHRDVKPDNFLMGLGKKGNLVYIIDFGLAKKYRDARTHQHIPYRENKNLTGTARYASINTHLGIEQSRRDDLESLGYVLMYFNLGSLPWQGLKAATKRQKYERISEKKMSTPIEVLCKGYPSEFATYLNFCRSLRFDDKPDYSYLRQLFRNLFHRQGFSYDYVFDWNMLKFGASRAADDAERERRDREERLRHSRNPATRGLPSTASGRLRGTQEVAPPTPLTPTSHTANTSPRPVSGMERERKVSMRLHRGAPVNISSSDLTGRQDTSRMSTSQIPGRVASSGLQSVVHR
In short: (§2)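 KINOMEscan competitive binding profile at 1 μM inhibitor. Remaining target binding reported as percent of DMSO control.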

[5] = target: Myotonin-protein kinase (Homo sapiens) (UniProt Q09013); assay: Binding affinity to wild-type human partial length DMPK (V47 to V415 residues) expressed in bacterial expression system assessed as remaining unbound target protein level at 1000 nM by Kinomescan method relative to control
Sequence of Myotonin-protein kinase (Homo sapiens) (Q09013 whole entry, the tested form may be a part): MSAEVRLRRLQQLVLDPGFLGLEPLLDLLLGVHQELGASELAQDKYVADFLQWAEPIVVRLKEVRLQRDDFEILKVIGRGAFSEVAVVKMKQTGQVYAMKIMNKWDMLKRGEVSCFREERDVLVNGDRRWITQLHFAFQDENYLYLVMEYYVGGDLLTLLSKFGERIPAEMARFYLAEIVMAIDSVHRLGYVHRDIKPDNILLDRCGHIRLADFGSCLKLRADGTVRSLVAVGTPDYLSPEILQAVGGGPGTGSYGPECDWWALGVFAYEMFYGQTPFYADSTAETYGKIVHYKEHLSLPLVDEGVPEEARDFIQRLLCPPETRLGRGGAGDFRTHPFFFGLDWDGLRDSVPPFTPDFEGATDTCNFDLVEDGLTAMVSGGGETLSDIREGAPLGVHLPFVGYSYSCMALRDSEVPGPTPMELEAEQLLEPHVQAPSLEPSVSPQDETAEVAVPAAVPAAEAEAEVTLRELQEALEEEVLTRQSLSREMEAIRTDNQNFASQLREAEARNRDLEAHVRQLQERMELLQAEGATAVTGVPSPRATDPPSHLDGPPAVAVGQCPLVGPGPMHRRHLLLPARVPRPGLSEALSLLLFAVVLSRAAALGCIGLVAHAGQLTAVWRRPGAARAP

[6] = target: Ephrin type-A receptor 5 (Homo sapiens) (UniProt P54756); assay: Binding affinity to wild-type human partial length EPHA5 (T627 to V930 residues) expressed in bacterial expression system assessed as remaining unbound target protein level at 1000 nM by Kinomescan method relative to control
Sequence of Ephrin type-A receptor 5 (Homo sapiens) (P54756 whole entry, the tested form may be a part): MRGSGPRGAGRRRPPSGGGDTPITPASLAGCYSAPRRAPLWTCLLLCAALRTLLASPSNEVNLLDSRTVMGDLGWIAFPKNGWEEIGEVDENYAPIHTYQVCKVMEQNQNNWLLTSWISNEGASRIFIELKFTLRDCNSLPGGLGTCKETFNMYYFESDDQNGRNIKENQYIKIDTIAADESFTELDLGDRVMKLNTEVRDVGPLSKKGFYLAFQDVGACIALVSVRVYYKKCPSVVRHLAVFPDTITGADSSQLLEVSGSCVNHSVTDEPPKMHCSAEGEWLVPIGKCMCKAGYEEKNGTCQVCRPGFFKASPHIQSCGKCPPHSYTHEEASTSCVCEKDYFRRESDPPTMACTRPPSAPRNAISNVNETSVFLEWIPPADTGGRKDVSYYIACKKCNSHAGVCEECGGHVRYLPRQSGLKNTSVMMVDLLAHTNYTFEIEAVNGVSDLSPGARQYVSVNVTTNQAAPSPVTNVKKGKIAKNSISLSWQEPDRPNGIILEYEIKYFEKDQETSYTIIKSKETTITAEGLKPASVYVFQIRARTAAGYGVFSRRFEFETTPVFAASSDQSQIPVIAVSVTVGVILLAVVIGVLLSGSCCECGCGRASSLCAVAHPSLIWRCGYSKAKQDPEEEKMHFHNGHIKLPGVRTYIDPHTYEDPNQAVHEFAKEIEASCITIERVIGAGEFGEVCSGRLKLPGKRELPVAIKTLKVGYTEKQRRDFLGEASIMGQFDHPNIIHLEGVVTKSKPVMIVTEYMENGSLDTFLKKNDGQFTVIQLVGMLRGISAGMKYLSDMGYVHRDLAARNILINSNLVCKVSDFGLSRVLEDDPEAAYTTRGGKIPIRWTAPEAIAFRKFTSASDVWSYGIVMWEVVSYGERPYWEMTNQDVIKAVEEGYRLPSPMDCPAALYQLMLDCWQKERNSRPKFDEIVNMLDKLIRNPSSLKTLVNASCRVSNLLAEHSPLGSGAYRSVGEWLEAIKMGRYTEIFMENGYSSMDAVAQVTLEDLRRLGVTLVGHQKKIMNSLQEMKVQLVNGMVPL

[7] = target: Tyrosine-protein kinase Fes/Fps (Homo sapiens) (UniProt P07332); assay: Binding affinity to wild-type human partial length FES (I527 to R822 residues) expressed in bacterial expression system assessed as remaining unbound target protein level at 1000 nM by Kinomescan method relative to control
In short: (§3)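 KINOMEscan binding panel of 468 kinases/mutants. Inhibitor was tested at a single concentration of 1 μM. Binding is reported as percent of control, defined relative to a DMSO control.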

[8] = target: Vascular endothelial growth factor receptor 3 (Homo sapiens) (UniProt P35916); assay: Binding affinity to wild-type human partial length FLT4 (E821 to E1196 residues) expressed in bacterial expression system assessed as remaining unbound target protein level at 1000 nM by Kinomescan method relative to control
[9] = target: Glycogen synthase kinase-3 beta (Homo sapiens) (UniProt P49841); assay: Binding affinity to wild-type human full length GSK3B (M1 to T433 residues) expressed in mammalian expression system assessed as remaining unbound target protein level at 1000 nM by Kinomescan method relative to control
In short: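 Single-point competition binding screen across a panel of 468 kinases and mutants, with the inhibitor at 1 μM. Binding is read out as percent of a DMSO control, and targets below 1 percent control were classed as strong binders.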

[10] = target: Serine/threonine-protein kinase haspin (Homo sapiens) (UniProt Q8TF76); assay: Binding affinity to wild-type human partial length HASPIN (I452 to K798 residues) expressed in mammalian expression system assessed as remaining unbound target protein level at 1000 nM by Kinomescan method relative to control; in short: as §3
[11] = target: Insulin-like growth factor 1 receptor (Homo sapiens) (UniProt P08069); assay: Binding affinity to wild-type human partial length IGF1R (L972 to D1294 residues) expressed in bacterial expression system assessed as remaining unbound target protein level at 1000 nM by Kinomescan method relative to control
Sequence of Insulin-like growth factor 1 receptor (Homo sapiens) (P08069 31-736 limits assumed): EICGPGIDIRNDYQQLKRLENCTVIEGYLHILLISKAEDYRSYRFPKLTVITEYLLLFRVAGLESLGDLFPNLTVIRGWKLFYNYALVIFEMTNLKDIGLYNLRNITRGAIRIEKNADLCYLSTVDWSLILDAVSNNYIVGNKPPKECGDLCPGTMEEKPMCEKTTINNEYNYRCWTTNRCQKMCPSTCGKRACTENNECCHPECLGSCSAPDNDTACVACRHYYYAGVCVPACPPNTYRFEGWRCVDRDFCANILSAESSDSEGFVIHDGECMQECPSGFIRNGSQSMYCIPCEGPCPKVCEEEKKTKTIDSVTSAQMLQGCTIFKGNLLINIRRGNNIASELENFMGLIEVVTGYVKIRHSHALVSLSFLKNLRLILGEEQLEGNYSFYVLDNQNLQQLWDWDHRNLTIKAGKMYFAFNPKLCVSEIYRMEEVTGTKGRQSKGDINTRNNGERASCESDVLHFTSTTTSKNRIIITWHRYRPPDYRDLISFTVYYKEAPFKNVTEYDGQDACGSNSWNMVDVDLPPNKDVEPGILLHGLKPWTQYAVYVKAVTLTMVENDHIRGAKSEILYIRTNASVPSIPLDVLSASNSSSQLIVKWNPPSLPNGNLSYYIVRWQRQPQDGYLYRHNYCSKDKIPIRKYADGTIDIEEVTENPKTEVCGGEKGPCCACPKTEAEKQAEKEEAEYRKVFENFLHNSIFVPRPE
Sequence of Insulin-like growth factor 1 receptor (Homo sapiens) (P08069 741-1367 limits assumed): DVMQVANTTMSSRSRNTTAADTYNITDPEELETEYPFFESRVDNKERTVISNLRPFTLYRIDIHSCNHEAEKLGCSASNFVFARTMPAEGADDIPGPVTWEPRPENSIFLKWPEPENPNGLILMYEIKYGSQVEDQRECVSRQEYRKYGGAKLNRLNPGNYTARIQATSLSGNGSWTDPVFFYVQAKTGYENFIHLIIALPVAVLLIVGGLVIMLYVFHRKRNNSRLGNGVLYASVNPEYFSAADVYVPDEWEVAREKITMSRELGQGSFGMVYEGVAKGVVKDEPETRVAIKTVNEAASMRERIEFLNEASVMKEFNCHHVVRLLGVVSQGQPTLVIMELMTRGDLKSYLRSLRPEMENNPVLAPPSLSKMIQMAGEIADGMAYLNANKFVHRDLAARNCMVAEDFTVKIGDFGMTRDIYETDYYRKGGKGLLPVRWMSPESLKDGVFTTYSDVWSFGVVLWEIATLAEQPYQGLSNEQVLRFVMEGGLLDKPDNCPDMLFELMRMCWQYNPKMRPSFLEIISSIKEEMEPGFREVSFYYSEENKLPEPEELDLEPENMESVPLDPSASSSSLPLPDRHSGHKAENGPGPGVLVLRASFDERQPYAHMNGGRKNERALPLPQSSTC

[12] = target: Tyrosine-protein kinase Lyn (Homo sapiens) (UniProt P07948); assay: Binding affinity to wild-type human partial length LYN (C219 to Q511 residues) expressed in bacterial expression system assessed as remaining unbound target protein level at 1000 nM by Kinomescan method relative to control; in short: as §3
[13] = target: Misshapen-like kinase 1 (Homo sapiens) (UniProt Q8N4C8); assay: Binding affinity to wild-type human partial length MINK (M1 to K312 residues) expressed in mammalian expression system assessed as remaining unbound target protein level at 1000 nM by Kinomescan method relative to control
[14] = target: Mitogen-activated protein kinase kinase kinase 9 (Homo sapiens) (UniProt P80192); assay: Binding affinity to wild-type human partial length MLK1 (V88 to W426 residues) expressed in bacterial expression system assessed as remaining unbound target protein level at 1000 nM by Kinomescan method relative to control; in short: as §3
[15] = target: Calcium-dependent protein kinase 1 (Plasmodium falciparum) (UniProt P62344); assay: Binding affinity to wild-type Plasmodium falciparum full length CDPK1 (M1 to S524 residues) expressed in mammalian expression system assessed as remaining unbound target protein level at 1000 nM by Kinomescan method relative to control; in short: as §2
[16] = target: Serine/threonine-protein kinase N2 (Homo sapiens) (UniProt Q16513); assay: Binding affinity to wild-type human partial length PKN2 (E634 to C984 residues) expressed in bacterial expression system assessed as remaining unbound target protein level at 1000 nM by Kinomescan method relative to control
Sequence of Serine/threonine-protein kinase N2 (Homo sapiens) (Q16513 whole entry, looked up, the tested form may be a part): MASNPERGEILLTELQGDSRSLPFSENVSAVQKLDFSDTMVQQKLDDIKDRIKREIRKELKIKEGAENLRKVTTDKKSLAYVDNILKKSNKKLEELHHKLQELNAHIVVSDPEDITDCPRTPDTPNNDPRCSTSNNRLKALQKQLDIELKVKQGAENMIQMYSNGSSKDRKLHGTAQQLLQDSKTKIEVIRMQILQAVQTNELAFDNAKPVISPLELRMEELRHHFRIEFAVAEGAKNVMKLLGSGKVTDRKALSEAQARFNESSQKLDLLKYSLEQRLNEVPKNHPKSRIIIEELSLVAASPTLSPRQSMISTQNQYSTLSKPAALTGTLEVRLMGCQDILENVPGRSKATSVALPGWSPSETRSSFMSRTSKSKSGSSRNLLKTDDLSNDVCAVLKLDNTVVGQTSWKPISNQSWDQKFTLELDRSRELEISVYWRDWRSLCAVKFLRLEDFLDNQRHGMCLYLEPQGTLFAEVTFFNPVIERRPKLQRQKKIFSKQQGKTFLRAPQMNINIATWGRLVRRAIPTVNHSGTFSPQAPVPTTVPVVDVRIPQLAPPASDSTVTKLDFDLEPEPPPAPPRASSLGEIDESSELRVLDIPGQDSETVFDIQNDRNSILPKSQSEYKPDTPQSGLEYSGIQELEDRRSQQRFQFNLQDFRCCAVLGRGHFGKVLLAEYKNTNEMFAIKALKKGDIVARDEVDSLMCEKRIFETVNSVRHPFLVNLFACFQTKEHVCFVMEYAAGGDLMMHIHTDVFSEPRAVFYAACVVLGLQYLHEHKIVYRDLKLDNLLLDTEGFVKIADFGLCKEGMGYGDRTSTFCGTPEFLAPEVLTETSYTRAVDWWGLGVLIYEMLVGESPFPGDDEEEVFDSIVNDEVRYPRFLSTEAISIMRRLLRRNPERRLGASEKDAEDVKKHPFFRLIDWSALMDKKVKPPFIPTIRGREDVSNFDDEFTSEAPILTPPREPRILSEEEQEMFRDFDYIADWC

[17] = target: Serine/threonine-protein kinase D2 (Homo sapiens) (UniProt Q9BZL6); assay: Binding affinity to wild-type human partial length PRKD2 (A519 to E838 residues) expressed in bacterial expression system assessed as remaining unbound target protein level at 1000 nM by Kinomescan method relative to control
[18] = target: STE20-like serine/threonine-protein kinase (Homo sapiens) (UniProt Q9H2G2); assay: Binding affinity to wild-type human partial length SLK (S14 to A307 residues) expressed in bacterial expression system assessed as remaining unbound target protein level at 1000 nM by Kinomescan method relative to control
[19] = target: Serine/threonine-protein kinase TBK1 (Homo sapiens) (UniProt Q9UHD2); assay: Binding affinity to wild-type human full length TBK1 (M1 to L729 residues) expressed in mammalian expression system assessed as remaining unbound target protein level at 1000 nM by Kinomescan method relative to control; in short: as §1
[20] = target: Non-receptor tyrosine-protein kinase TYK2 (Homo sapiens) (UniProt P29597); assay: Binding affinity to wild-type human partial length TYK2 JH2 pseudokinase domain (G556 to D888 residues) expressed in mammalian expression system assessed as remaining unbound target protein level at 1000 nM by Kinomescan method relative to control
[21] = target: Serine/threonine-protein kinase 32A (Homo sapiens) (UniProt Q8WU08); assay: Binding affinity to wild-type human full length YANK1 (M1 to L396 residues) expressed in mammalian expression system assessed as remaining unbound target protein level at 1000 nM by Kinomescan method relative to control
Sequence of Serine/threonine-protein kinase 32A (Homo sapiens) (Q8WU08 whole entry, the tested form may be a part): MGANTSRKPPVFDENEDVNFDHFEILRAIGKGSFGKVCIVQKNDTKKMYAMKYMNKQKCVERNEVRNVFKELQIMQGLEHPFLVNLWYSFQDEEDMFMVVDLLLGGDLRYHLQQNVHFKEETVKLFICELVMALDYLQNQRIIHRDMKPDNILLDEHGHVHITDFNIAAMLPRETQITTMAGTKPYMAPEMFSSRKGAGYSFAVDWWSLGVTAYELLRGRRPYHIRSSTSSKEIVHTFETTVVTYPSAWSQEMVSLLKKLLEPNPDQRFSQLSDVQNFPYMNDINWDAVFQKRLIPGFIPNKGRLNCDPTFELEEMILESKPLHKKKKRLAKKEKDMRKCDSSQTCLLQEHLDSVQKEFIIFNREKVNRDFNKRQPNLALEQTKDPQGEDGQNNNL
In short: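 Profiled in a KINOMEscan binding panel with the inhibitor at a single concentration of 1 μM. Binding to each kinase was read out as percent of control, relative to a DMSO control. Strong binders were defined as those with a percent control value below 1.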

In the case of `COCCN[C@H]1CC[C@H](Nc2cc(-c3csc(NCC4(C#N)CCOCC4)n3)c(Cl)cn2)CC1`, the inhibition [1] is reported as “inactive”, the Tmax [2] is reported as 4.98 min and the Activity [3] is reported as 91%. The Activity [4] was 66%, the Activity [5] was 100% and the Activity [6] was 97%. For the same compound, the Activity [7] was 99%, the Activity [8] was 88% and the Activity [9] was 98%. For the same compound, the Activity [10] was 94%, the Activity [11] was 92% and the Activity [12] was 86%. For the same compound, the Activity [13] was 92%, the Activity [14] was 86% and the Activity [15] was 77%. For the same compound, the Activity [16] was 100%, the Activity [17] was 70% and the Activity [18] was 81%. It also gave an Activity [19] of 86%, an Activity [20] of 100% and an Activity [21] of 100%.
